# Assay outcomes from PubChem.
# Neddyl block: blocks human cullin neddylation | calls only at 25 µM | P61081+Q13564 | 0.58% of 360,000 active | TR-FRET cullin neddylation, biochemical | AID 651699; in the data active = inhibition above about 36%
# Target sequence (P61081 whole entry, looked up): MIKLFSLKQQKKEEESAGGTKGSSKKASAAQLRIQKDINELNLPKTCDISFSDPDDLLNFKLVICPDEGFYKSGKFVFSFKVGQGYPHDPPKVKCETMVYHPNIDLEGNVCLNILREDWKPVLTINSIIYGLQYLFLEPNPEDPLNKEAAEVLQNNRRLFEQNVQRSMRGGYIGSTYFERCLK
# Target sequence (Q13564 whole entry, looked up): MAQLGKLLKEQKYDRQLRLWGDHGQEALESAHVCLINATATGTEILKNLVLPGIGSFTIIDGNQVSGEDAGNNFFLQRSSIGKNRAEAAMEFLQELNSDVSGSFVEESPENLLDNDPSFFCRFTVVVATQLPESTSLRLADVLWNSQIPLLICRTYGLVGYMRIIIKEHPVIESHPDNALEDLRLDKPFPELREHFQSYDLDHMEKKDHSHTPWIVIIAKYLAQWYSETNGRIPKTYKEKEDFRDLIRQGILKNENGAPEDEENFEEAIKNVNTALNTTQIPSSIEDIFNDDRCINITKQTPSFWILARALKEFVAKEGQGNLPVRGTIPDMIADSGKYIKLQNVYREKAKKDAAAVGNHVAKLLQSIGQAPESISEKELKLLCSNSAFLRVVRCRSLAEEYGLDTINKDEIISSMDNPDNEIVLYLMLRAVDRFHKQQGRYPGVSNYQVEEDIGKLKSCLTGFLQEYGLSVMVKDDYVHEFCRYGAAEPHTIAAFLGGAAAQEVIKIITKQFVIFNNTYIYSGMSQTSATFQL
# PG9 Ab binder: small molecules binding HIV-1 gp120 antibody PG9. 0.43% of 360,000 active. TR-FRET gp120-PG9 antibody binding. inhibition, % at 6.7 µM. AID 624416; in the data active = inhibition above about 8.5%
# NR2E3 ag-1: human photoreceptor-specific nuclear receptor agonism. 0.35% of 360,000 active. CHO-S Gal4-NCOR/VP16-NR2E3 two-hybrid, luciferase. inhibition of corepressor binding, % at 3.98 µM. Q9Y5X4;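 active = inhibition above the mean of all tested compounds plus 3 SD, cut at about 70% in these data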;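 also: higher means lower luciferase signal from less NR2E3 corepressor binding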
# NR1D1 modulator: modulators of human Rev-erb alpha DNA binding; Rev-erbα–FITC-DNA binding, fluorescence polarization, 90 min; 0.79% of 370,000 active; activity, % at 10 µM; P20393;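 active = activity above about 14%, limit read from the data; passing the limit was not always enough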
# NR2E3 ag-2: activates human photoreceptor nuclear receptor NR2E3; Q9Y5X4; GST-NR2E3/biotin-RetCOR TR-FRET, 1536-well; inhibition of corepressor binding, % at 4.78 µM; 0.12% of 320,000 active;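 active = percent inhibition above the cutoff of mean plus 3 SD of all tested compounds, set per screening campaign, cut at about 20% in these data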
#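 Assay system: NR2E3–RetCOR corepressor complex. Quantity: 1.35 nM GST-NR2E3. Buffer or medium: pH 7.5 Tris-based buffer. Reagent: biotinylated RetCOR corepressor at 7 nM final. Schedule: 5 h at 4 °C. Detection: TR-FRET, emission read at 617 and 671 nm. Replicates: one well per compound, singlicate testing.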
# NR2E3 ag conf: confirmation of human NR2E3 agonists. shares compounds with NR2E3 ag-1. CHO-S mammalian two-hybrid NR2E3-NCOR, luciferase luminescence. inhibition, % at 3.98 µM. 51% of 2,300 active;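 active = average inhibition above a cutoff equal to the mean inhibition of all tested compounds plus one SD, cut at about 70% in these data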
# VP16 counter: GAL4-VP16 reporter inhibition in NR2E3 agonist counterscreen. shares compounds with NR2E3 ag-1. CHO-S GAL4-VP16 luciferase reporter, luminescence. inhibition, % at 3.98 µM. 29% of 2,300 active;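 active = mean inhibition above a cutoff equal to the average over all tested compounds plus one standard deviation, cut at about 70% in these data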;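 also: luciferase from a UAS reporter driven by GAL4-VP16 transactivation; higher means less reporter light so more repression of VP16 activity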
# Hits are given with their value; . = inactive; / = no result given. Most compounds without a hit are left out; they make up all but 2% or so of the library.
SMILES,Neddyl block,PG9 Ab binder,NR2E3 ag-1,NR1D1 modulator,NR2E3 ag-2,NR2E3 ag conf,VP16 counter
COc1ccc(/C=C2\SC(=O)N(CC(=O)Nc3cccnc3)C2=O)cc1OC,.,.,.,.,.,/,/
CN(C)c1ccc(C(=O)NC2CCCCN(Cc3ccc(Cl)cc3)C2=O)cc1 (centres undefined),/,/,/,.,/,/,/
Nc1nc(=O)n([C@@H]2CS[C@@H](CO)O2)cc1F,/,/,/,.,/,/,/
Cc1ccccc1CNC(=O)C1CCC(CNS(=O)(=O)c2cccc3cccnc23)CC1 (centres undefined),/,/,/,.,/,/,/
CC(=O)Nc1ccc(OC(=O)c2ccccc2O)cc1,/,/,/,.,/,/,/
c1ccc2c(c1)OCC(CNCC1COc3ccccc3O1)O2 (centres undefined),.,.,.,.,.,/,/
O=C(Nc1cccc(O)c1)c1cc(-c2cccs2)on1,.,.,.,.,.,/,/
COc1ccccc1NS(=O)(=O)c1ccc2oc(SC(C)C(=O)N3CCNC3=O)nc2c1 (centres undefined),.,.,.,.,.,.,.
COc1cnc(-c2ccccn2)nc1Sc1ccc(C)cc1,.,.,94,.,.,.,.
COc1ccc(-c2csc(NC(=O)c3ccccc3NS(=O)(=O)c3ccc(F)c(F)c3)n2)cc1,.,.,98,.,.,101,91
CN=c1scc(-c2ccccc2F)n1/N=C/c1ccc[nH]1,.,.,97,.,.,90,80
O=C(Nc1ccc(N2CCN(C(=O)c3ccccc3)CC2)cc1)c1ccc2c(c1)OCO2,.,.,.,.,.,85.0,.
CC(C)N1CCc2c(sc(NC(=O)c3ccc([N+](=O)[O-])o3)c2C(N)=O)C1,.,.,.,.,.,84,.
Nc1ncnc2c1ncn2C1O[C@H](CO)[C@@H](O)[C@@H]1O (some centres undefined),.,.,.,.,.,/,/
OCCCNc1cc(-c2ccnc(Nc3cccc(Cl)c3)n2)ccn1,/,.,99.4,.,.,100.0,95.0
CC(C)(C)c1ccc(-c2n[nH]c(=S)n2C2CCCC2)cc1,.,.,.,.,.,71.7,.
CC(O)(c1ccncc1)c1nc(-c2cccc(C(F)(F)F)c2)cs1 (centres undefined),.,.,84.7,.,/,93.2,74.3
CCC1(CC)C(=O)C(C)(C)C(=O)OC1c1ccccn1 (centres undefined),.,.,91.7,.,.,.,.
CC(C)CCCCCCCCCCCCC(=O)NCC(=O)NC1C(C)OC(Nc2ncnc3nc[nH]c23)C(O)C1O (centres undefined),.,.,72.5,.,/,98.1,97.0
S=C1NCCc2ccc(Cl)cc2C1c1ccccc1 (centres undefined),.,.,.,.,.,.,.
CC(C)OCCCNc1nc2c(-c3ccccc3)nnn2c2ccccc12,/,/,/,/,.,/,/
CC(=O)c1c(C)oc2ccc(N(C(C)=O)S(=O)(=O)c3cccc4cccnc34)cc12,.,.,86.2,.,.,94.5,74.1
CC(=O)NCCNc1nc2c(-c3cccc(C)c3)nnn2c2ccccc12,/,.,.,.,.,/,/
Nc1ncnc2c(C3OC(CO)C(O)C3O)scc12 (centres undefined),/,.,100,.,/,97,96
COc1ccc(/C=C2/CSC/C(=C/c3ccc(OC)c(OC)c3)C2=O)cc1OC,.,.,.,.,/,.,.
Cc1nc(NC(C)c2ccccc2)c2oc3ccccc3c2n1 (centres undefined),.,.,.,.,.,81,.
O=S(=O)(NCC1CCCO1)c1ccc(-c2ccc(S(=O)(=O)NCC3CCCO3)cc2)cc1 (centres undefined),.,.,.,.,.,92.2,73.0
CC1(C)O[C@@H]2[C@H](O1)[C@@H](COS(=O)(=O)O)O[C@H]2n1cc(Br)c(=O)[nH]c1=O,.,.,.,.,/,/,/
CCNc1nc(NCC)nc(-n2nc(C)cc2C)n1,.,.,.,.,.,.,.
OC[C@@H]1CN(Cc2ccc(-c3ccccc3)cc2)C[C@H](n2cnc3c(NC4CCC4)ncnc32)O1,.,.,80,.,/,91,79
